What was measured:
[1] = species on record: Rattus norvegicus; assay: Compound was evaluated for its activity at membrane-bound receptor (M+L+P fraction) from rat frontal cortex; format: functional, organism-based; conditions: for IC50: Rattus norvegicus, Frontal cortex
[2] = species on record: Rattus norvegicus; assay: Compound was evaluated for its activity at solubilized receptor (CHAPS/salt-solubilized preparation) from rat frontal cortex; format: functional, organism-based; conditions: for IC50: Rattus norvegicus, Frontal cortex
[3] = Binding affinity for membrane-bound 5-HT-S2 receptor; set-up: species or system Rattus norvegicus
Method in brief: (§1)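 Rat frontal cortex (M+L+P) fraction, diluted 1:100 w/v, in 50 mM Tris-HCl pH 7.7. Incubated 15 min at 37 °C with 1 nM [3H]-7-aminoketanserin (final) and unlabeled drug. Stopped by rapid GF/B filtration with two ice-cold buffer rinses, then scintillation counting. IC50 from two experiments in triplicate; Ki by Cheng-Prusoff.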

[4] = species on record: Rattus norvegicus; assay: (§2) Number of binding sites of the receptor was determined
Method in brief: (§3)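 Saturation binding of [3H]-7-aminoketanserin to rat frontal cortex (M+L+P) fraction (three experiments) or solubilized preparation (two experiments), each in triplicate. Specific binding is total minus binding with a 1000-fold methysergide excess. Bmax and KD taken from computer-fitted Scatchard plots.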

[5] = biological target: T1, Adrenergic receptor alpha-1 (Rattus norvegicus, UniProt P15823+P23944+P43140); assay: Compound was evaluated for binding activity against [3H]-WB- 4101 as radioligand for alpha-1 adrenergic receptor; format: protein assay
T1 sequence (P15823 whole entry): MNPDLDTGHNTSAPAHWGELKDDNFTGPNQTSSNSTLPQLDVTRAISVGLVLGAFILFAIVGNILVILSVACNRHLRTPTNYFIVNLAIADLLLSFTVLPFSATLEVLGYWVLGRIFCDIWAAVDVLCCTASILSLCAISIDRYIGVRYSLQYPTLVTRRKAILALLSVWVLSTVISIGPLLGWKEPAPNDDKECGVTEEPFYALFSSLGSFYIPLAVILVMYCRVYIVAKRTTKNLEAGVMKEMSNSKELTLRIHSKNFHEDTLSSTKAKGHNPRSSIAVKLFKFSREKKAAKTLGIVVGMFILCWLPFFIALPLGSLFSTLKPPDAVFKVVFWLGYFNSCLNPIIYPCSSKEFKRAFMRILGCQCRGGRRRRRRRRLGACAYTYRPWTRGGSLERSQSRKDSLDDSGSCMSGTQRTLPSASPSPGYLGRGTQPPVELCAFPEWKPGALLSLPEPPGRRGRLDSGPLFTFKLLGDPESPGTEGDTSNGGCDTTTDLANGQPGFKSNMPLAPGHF
T1 sequence (P23944 whole entry): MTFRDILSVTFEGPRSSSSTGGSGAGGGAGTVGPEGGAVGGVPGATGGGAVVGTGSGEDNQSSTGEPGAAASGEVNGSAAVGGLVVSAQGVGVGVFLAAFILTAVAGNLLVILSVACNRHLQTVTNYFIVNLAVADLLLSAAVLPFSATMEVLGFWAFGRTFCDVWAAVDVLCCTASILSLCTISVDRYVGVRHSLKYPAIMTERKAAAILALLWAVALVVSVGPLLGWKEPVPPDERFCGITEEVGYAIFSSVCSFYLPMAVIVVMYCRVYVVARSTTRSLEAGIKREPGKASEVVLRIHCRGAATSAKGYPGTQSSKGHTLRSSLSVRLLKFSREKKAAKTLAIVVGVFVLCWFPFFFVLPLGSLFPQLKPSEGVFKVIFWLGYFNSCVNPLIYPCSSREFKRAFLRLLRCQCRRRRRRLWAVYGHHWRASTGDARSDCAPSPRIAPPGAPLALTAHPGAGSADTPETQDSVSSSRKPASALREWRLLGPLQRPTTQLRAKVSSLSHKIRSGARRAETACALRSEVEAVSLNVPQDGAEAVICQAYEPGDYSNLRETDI
T1 sequence (P43140 whole entry): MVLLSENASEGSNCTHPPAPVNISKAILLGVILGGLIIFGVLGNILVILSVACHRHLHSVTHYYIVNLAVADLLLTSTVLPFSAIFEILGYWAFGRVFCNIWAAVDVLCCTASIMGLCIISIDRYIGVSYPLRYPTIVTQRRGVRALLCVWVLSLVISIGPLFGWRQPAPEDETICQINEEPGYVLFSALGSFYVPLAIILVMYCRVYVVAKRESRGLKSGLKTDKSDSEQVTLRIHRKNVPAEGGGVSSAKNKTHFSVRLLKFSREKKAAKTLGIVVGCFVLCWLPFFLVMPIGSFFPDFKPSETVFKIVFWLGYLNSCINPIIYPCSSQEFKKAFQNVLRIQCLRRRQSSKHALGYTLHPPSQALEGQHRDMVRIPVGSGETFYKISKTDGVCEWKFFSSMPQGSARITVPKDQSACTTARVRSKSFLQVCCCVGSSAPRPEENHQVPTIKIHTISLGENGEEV
Method in brief: (§4)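 Filtration binding technique applied to rat or guinea pig brain tissue. Tissues, buffers, radioligands and incubation conditions per earlier methods. Ki computed using radioligand KD values from the literature.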

[6] = biological target: Muscarinic acetylcholine receptor; assay: Compound was evaluated for binding activity against [3H]dexetimide as radioligand for muscarinic-acetylcholine receptor; format: protein assay; method in brief: as §4
[7] = biological target: Serotonin 2 (5-HT2) receptor (Rattus norvegicus, UniProt P30994+P08909+P14842); assay: Evaluated for binding activity against [3H]ketanserin as radioligand for 5-hydroxytryptamine 2 receptor; format: protein assay; method in brief: as §4
[8] = species on record: Rattus norvegicus; assay: as §2; method in brief: as §3; remark: listed apart in the source
[9] = biological target: T2, Adrenergic receptor alpha-2 (Rattus norvegicus, UniProt P22086+P19328+P22909); assay: Compound was evaluated for binding activity against [3H]clonidine as radioligand for alpha-2 adrenergic receptor; format: protein assay; method in brief: as §4
T2 sequence (P22086 whole entry): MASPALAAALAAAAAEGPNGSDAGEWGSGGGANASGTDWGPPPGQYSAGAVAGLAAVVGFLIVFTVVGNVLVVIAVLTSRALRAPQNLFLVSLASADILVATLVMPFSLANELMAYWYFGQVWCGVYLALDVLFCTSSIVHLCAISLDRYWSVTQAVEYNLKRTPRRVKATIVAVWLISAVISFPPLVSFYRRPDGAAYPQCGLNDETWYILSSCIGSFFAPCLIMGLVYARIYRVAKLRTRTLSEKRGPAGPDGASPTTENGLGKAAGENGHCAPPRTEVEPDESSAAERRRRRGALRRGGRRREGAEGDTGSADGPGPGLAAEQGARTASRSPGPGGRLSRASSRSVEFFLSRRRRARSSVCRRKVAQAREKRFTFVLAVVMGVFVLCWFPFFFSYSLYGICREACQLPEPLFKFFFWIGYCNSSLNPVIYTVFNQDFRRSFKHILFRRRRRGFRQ
T2 sequence (P19328 whole entry): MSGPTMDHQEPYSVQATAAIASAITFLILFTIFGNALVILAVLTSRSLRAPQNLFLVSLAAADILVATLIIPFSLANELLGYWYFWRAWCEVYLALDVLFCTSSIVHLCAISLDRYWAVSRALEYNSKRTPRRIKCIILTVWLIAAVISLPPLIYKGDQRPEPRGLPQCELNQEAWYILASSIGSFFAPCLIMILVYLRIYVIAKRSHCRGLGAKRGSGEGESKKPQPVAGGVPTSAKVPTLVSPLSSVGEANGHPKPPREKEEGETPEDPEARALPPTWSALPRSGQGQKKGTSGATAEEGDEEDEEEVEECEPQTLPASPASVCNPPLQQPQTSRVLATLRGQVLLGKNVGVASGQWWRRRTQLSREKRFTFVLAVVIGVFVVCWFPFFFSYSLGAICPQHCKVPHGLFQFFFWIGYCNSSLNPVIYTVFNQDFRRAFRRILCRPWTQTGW
T2 sequence (P22909 whole entry): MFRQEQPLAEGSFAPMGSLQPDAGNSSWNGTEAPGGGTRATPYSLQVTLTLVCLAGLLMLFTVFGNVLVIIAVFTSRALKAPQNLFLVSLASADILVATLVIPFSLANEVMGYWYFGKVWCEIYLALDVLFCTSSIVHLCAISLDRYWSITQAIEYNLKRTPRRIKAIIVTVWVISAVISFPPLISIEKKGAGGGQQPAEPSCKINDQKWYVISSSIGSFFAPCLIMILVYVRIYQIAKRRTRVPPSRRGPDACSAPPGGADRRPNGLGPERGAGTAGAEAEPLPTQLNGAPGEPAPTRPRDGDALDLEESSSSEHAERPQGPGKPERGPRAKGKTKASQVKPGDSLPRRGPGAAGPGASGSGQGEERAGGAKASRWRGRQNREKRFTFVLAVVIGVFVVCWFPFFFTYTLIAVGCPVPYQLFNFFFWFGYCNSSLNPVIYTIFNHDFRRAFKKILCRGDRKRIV

[10] = Compound was evaluated at solubilized receptor (CHAPS/salt-solubilized preparation) from rat frontal cortex; format: tissue-based
Method in brief: (§5)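 Rat frontal cortex microsomal fraction solubilized for 12 min at 4 °C in CHAPS/NaCl medium (13.6 mM CHAPS, 2.8 M NaCl, pH 7.2), centrifuged at 180000 g, and supernatant diluted to 1:16 w/v. Incubated 15 min at 30 °C with 2 nM [3H]-7-aminoketanserin (final) and drug. Free ligand removed by charcoal/BSA, supernatant counted. IC50 from two triplicate experiments; Ki by Cheng-Prusoff.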

[11] = biological target: Histamine H1 receptor (Rattus norvegicus, UniProt P31390); assay: Compound was evaluated for binding activity against [3H]pyrilamine as radioligand for Histamine H1 receptor; method in brief: as §4
[12] = Half life time was determined; format: ADME
Method in brief: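 Kinetics of [3H]-7-aminoketanserin at rat frontal cortex receptors, membrane-bound (M+L+P) or CHAPS/salt-solubilized. Association ran for 20 min. Dissociation was started by adding a 1000-fold excess of pipamperone and treated as first-order. Means ± SD of independent triplicate experiments.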

[13] = Binding affinity for detergent solubilized 5-HT-S2 receptor; set-up: species or system Rattus norvegicus; method in brief: as §5
[14] = biological target: T3, Serotonin 1 (5-HT1) receptor (Rattus norvegicus, UniProt P28564+P30940+P19327+P28565); assay: Compound was evaluated for binding activity against [3H]-5-HT as radioligand for serotonin S1 receptor; format: protein assay; method in brief: as §4
[15] = biological target: D(2) dopamine receptor (Rattus norvegicus, UniProt P61169); assay: Compound was evaluated for binding activity against [3H]haloperidol as radioligand for Dopamine receptor D2; method in brief: as §4
[16] = Compound was evaluated at membrane-bound receptor (M+L+P fraction) from rat frontal cortex; format: tissue-based; method in brief: as §1
[17] = biological target: Adrenergic receptor beta (Rattus norvegicus, UniProt P18090+P10608+P26255); assay: Compound was evaluated for binding activity against [3H]dihydroalprenolol as radioligand for beta adrenergic receptor; format: protein assay; method in brief: as §4
[18] = biological target: T3, Serotonin 1 (5-HT1) receptor; assay: Compound was evaluated for binding activity against [3H]5-HT as radioligand for serotonin S1 receptor; format: protein assay; method in brief: as §4

Chain of D(2) dopamine receptor (P61169 whole entry): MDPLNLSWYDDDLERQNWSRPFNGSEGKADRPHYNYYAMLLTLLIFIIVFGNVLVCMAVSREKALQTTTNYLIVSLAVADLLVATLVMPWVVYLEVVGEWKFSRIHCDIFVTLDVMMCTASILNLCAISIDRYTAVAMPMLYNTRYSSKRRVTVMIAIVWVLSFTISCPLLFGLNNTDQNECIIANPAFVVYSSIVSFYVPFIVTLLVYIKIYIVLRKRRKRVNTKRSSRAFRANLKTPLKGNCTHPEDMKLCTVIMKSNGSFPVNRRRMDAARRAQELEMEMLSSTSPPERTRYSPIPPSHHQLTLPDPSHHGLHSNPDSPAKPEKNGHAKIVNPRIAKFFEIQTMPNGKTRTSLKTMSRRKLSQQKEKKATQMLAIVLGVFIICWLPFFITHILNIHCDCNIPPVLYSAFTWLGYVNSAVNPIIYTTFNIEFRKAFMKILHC
Chain of Histamine H1 receptor (P31390 whole entry): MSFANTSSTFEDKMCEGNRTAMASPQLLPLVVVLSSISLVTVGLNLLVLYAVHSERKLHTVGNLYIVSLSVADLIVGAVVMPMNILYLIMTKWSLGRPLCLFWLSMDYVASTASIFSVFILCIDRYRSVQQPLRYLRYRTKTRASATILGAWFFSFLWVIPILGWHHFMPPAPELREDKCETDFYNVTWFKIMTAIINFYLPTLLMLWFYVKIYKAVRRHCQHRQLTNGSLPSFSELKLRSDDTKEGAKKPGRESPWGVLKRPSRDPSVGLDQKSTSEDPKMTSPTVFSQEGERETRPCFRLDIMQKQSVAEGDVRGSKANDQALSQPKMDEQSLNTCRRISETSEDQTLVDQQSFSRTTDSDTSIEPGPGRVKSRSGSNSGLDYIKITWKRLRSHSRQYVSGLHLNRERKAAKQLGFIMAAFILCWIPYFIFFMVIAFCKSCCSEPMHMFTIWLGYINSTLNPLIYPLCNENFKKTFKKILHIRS

Cc1nc2sccn2c(=O)c1CCN1CCC(=C(c2ccc(F)cc2)c2ccc(F)cc2)CC1 [RITANSERIN]
Ki [1]: 0.9 nM | IC50 [1]: 3.47 nM | Ki [2]: 0.00706 µM | IC50 [2]: 14.1 nM

CN(C)CCc1c[nH]c2ccc(O)cc12 [BUFOTENINE]
Ki [1]: 341 nM | IC50 [1]: 1320 nM | Ki [2]: 6.29 µM | IC50 [2]: 12600 nM

CN1CCN2c3ccccc3Cc3ccccc3C2C1 (configuration not stated) [MIANSERIN]
Ki [1]: 3.04 nM | IC50 [1]: 11.7 nM | Ki [2]: 0.0135 µM | IC50 [2]: 26.9 nM

O=C(c1ccc(F)cc1)C1CCN(CCn2c(=O)[nH]c3ccccc3c2=O)CC1 [KETANSERIN]
Ki [1]: 0.68 nM | IC50 [1]: 2.63 nM | Ki [2]: 0.00397 µM | IC50 [2]: 7.94 nM

COc1ccc(CN(CCN(C)C)c2ccccn2)cc1 [PYRILAMINE]
Ki [1]: 1030 nM | IC50 [1]: 3980 nM | Ki [2]: 9.98 µM | IC50 [2]: 20000 nM

Nc1ccc2c(=O)n(CCN3CCC(C(=O)c4ccc(F)cc4)CC3)c(=O)[nH]c2c1
Kd [3]: 0.35 nM | Bmax [4]: 37 fmol/mg | -Log IC50 [5]: 7.82 | Ki [5]: 5.49 nM | -Log IC50 [6]: < 6 | -Log IC50 [7]: 9.25 | Ki [7]: 0.17 nM | Bmax [8]: 4.18 fmol/mg | -Log IC50 [9]: < 6 | -Log IC50 [10]: 8.35 | Ki [10]: 2.23 nM | IC50 [11]: 2.24 nM | Ki [11]: 1.22 nM | T1/2 [12]: 12.4 min | half-life [12]: 7.8 min | Kd [13]: 2.03 nM | -Log IC50 [14]: 5.25 | IC50 [15]: 417 nM | Ki [15]: 164 nM | -Log IC50 [16]: 8.86 | Ki [16]: 0.36 nM | -Log IC50 [17]: < 6 | Ki [18]: 4.416 µM

(-)-BUTACLAMOL
-Log IC50 [1]: 4.9 | Ki [1]: 3260 nM | -Log IC50 [2]: 4.56 | Ki [2]: 13.8 µM

Source: ChEMBL document CHEMBL1123428, “In vitro labeling of serotonin-S2 receptors: synthesis and binding characteristics of [3H]-7-aminoketanserin” (J Med Chem, 1986)
